Source: ChEMBL document CHEMBL1154780, “Synthesis of new linear guanidines and macrocyclic amidinourea derivatives endowed with high antifungal activity against Candida spp. and Aspergillus spp” (J Med Chem, 2009)
Values after ≈ are worked out from the molar mass of the structure shown.

How the values were obtained:
[1] = test system: Candida parapsilosis; experiment: Anticandidal activity against Candida parapsilosis 64E after 24 hrs by spectrophotometry; format: functional; settings: Lodderomyces parapsilosis
[2] = test system: Candida albicans; experiment: Anticandidal activity against Candida albicans 53T after 24 hrs by spectrophotometry; format: functional
[3] = test system: Candida albicans; experiment: Anticandidal activity against Candida albicans 15T after 24 hrs by spectrophotometry; format: functional
[4] = test system: Candida tropicalis; experiment: Anticandidal activity against Candida tropicalis 86E after 24 hrs by spectrophotometry; format: functional
[5] = test system: Candida parapsilosis; experiment: Anticandidal activity against Candida parapsilosis ATCC 34136 after 24 hrs by spectrophotometry; format: functional; settings: Lodderomyces parapsilosis, ATCC 34136, 24 h
[6] = test system: Pichia kudriavzevii; experiment: Anticandidal activity against Candida krusei ATCC 14243 after 24 hrs by spectrophotometry; format: functional; settings: ATCC 14243, 24 h
[7] = test system: Nakaseomyces glabratus; experiment: Anticandidal activity against Candida glabrata 70E after 24 hrs by spectrophotometry; format: functional
[8] = test system: Candida albicans; experiment: Anticandidal activity against Candida albicans 4T after 24 hrs by spectrophotometry; format: functional
[9] = test system: Pichia kudriavzevii; experiment: Anticandidal activity against Candida krusei 193T after 24 hrs by spectrophotometry; format: functional
[10] = test system: Candida albicans; experiment: Anticandidal activity against Candida albicans ATCC 60193 after 24 hrs by spectrophotometry; format: functional; settings: ATCC 60193, 24 h
[11] = test system: Candida parapsilosis; experiment: Anticandidal activity against Candida parapsilosis 81E after 24 hrs by spectrophotometry; format: functional; settings: Lodderomyces parapsilosis
[12] = Cytotoxicity against human lymphocytes at 40 uM; format: cell-based; settings: lymphocyte
Procedure, shortened: (§1)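 Human lymphocytes exposed to compound at concentrations between 0 and 50 μM, at both 25 and 37 °C; read-out is percent cell viability.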

[13] = Cytotoxicity against human lymphocytes assessed as cell viability up to 30 uM; format: cell-based, Lymphocyte; settings: read-out: Activity; procedure, shortened: as §1
[14] = test system: Aspergillus niger; experiment: Antifungal activity against Aspergillus niger isolated from patient nasal swab after 48 hrs by broth microdilution method; format: functional
[15] = test system: Aspergillus versicolor; experiment: Antifungal activity against Aspergillus versicolor isolated from patient skin after 48 hrs by broth microdilution method; format: functional
[16] = Therapeutic index, ratio of drug level reducing 50% viability of human lymphocytes at 25 degC to MIC50 for Candida sp.
[17] = Cytotoxicity against human lymphocytes at 50 uM; format: cell-based; settings: lymphocyte; procedure, shortened: as §1
[18] = test system: Aspergillus fumigatus; experiment: Antifungal activity against Aspergillus fumigatus isolated from patient bronchoalveolar lavage fluid after 48 hrs by broth microdilution method; format: functional; settings: Lung
[19] = test system: Aspergillus niger; experiment: Antifungal activity against Aspergillus niger isolated from patient sputum after 48 hrs by broth microdilution method; format: functional
[20] = Therapeutic index, ratio of drug level reducing 50% viability of human lymphocytes at 37 degC to MIC50 for Candida sp.
Procedure, shortened: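 Index is the lymphocyte concentration giving 50% viability at 37 °C divided by MIC50 for each Candida species; lymphocytes were exposed to 0–50 μM.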

[21] = test system: Aspergillus fumigatus; experiment: Antifungal activity against Aspergillus fumigatus isolated from patient sputum after 48 hrs by broth microdilution method; format: functional
[22] = test system: Aspergillus terreus; experiment: Antifungal activity against Aspergillus terreus isolated from patient bronchoalveolar lavage fluid after 48 hrs by broth microdilution method; format: functional; settings: Lung
[23] = test system: Aspergillus versicolor; experiment: Antifungal activity against Aspergillus versicolor isolated from patient sputum after 48 hrs by broth microdilution method; format: functional
[24] = test system: Aspergillus flavus; experiment: Antifungal activity against Aspergillus flavus isolated from patient sputum after 48 hrs by broth microdilution method; format: functional

SMILES | MIC [1] | MIC [2] | MIC [3] | MIC [4] | MIC [5] | MIC [6] | MIC [7] | MIC [8] | MIC [9] | MIC [10] | MIC [11] | also measured
N=C(N)NCCCCCCCCNCCCCCCCCNC(=N)NCC1CC1 | 5 µM (≈ 2.05 µg/mL) | 10 µM (≈ 4.1 µg/mL) | 20 µM (≈ 8.19 µg/mL) | 5 µM (≈ 2.05 µg/mL) | 80 µM (≈ 32.8 µg/mL) | 5 µM (≈ 2.05 µg/mL) | 20 µM (≈ 8.19 µg/mL) | 10 µM (≈ 4.1 µg/mL) | 10 µM (≈ 4.1 µg/mL) | 20 µM (≈ 8.19 µg/mL) | 20 µM (≈ 8.19 µg/mL) | –
CC(C)=CCNC(=N)NCCCCCCCCNCCCCCCCCNC(=N)N | > 80 µM | 80 µM (≈ 33.9 µg/mL) | 40 µM (≈ 16.9 µg/mL) | 20 µM (≈ 8.47 µg/mL) | > 80 µM | 40 µM (≈ 16.9 µg/mL) | 80 µM (≈ 33.9 µg/mL) | 80 µM (≈ 33.9 µg/mL) | 20 µM (≈ 8.47 µg/mL) | 80 µM (≈ 33.9 µg/mL) | 40 µM (≈ 16.9 µg/mL) | –
CC(C)=CCNC(=N)NCCCCCCCCNCCCCCCCCNC(=N)NCC=C(C)C | > 80 µM | 80 µM (≈ 39.3 µg/mL) | > 80 µM | > 80 µM | > 80 µM | 40 µM (≈ 19.7 µg/mL) | > 80 µM | 80 µM (≈ 39.3 µg/mL) | 80 µM (≈ 39.3 µg/mL) | > 80 µM | > 80 µM | –
CC(C)=CCNC(=N)NCCCCCCCCN1CCCCCCCCNC(=N)NC1=O | > 80 µM | 20 µM (≈ 8.99 µg/mL) | 20 µM (≈ 8.99 µg/mL) | 20 µM (≈ 8.99 µg/mL) | > 80 µM | 10 µM (≈ 4.5 µg/mL) | 80 µM (≈ 36 µg/mL) | 20 µM (≈ 8.99 µg/mL) | 20 µM (≈ 8.99 µg/mL) | 40 µM (≈ 18 µg/mL) | 40 µM (≈ 18 µg/mL) | –
N=C(NCCCCCCCCN1CCCCCCCCNC(=N)NC1=O)NCc1ccccc1 | 20 µM (≈ 9.43 µg/mL) | 2.5 µM (≈ 1.18 µg/mL) | 5 µM (≈ 2.36 µg/mL) | 2.5 µM (≈ 1.18 µg/mL) | 80 µM (≈ 37.7 µg/mL) | 20 µM (≈ 9.43 µg/mL) | 40 µM (≈ 18.9 µg/mL) | 2.5 µM (≈ 1.18 µg/mL) | 10 µM (≈ 4.72 µg/mL) | 2.5 µM (≈ 1.18 µg/mL) | 20 µM (≈ 9.43 µg/mL) | –
N=C(N)NCCCCCCCCN(CCCCCCCCNC(=N)N)C(=N)N | > 80 µM | 20 µM (≈ 7.95 µg/mL) | 10 µM (≈ 3.98 µg/mL) | 1.25 µM (≈ 0.497 µg/mL) | > 80 µM | 10 µM (≈ 3.98 µg/mL) | > 80 µM | 5 µM (≈ 1.99 µg/mL) | 40 µM (≈ 15.9 µg/mL) | 5 µM (≈ 1.99 µg/mL) | > 80 µM | –
C#CCNC(=N)NCCCCCCCCN1CCCCCCCCNC(=N)NC1=O | 40 µM (≈ 16.8 µg/mL) | 5 µM (≈ 2.1 µg/mL) | 2.5 µM (≈ 1.05 µg/mL) | 5 µM (≈ 2.1 µg/mL) | 40 µM (≈ 16.8 µg/mL) | 80 µM (≈ 33.6 µg/mL) | 80 µM (≈ 33.6 µg/mL) | 80 µM (≈ 33.6 µg/mL) | 40 µM (≈ 16.8 µg/mL) | 2.5 µM (≈ 1.05 µg/mL) | 80 µM (≈ 33.6 µg/mL) | –
C=C(C)CNC(=N)NCCCCCCCCN1CCCCCCCCNC(=N)NC1=O | > 80 µM | 40 µM (≈ 17.4 µg/mL) | 20 µM (≈ 8.71 µg/mL) | 40 µM (≈ 17.4 µg/mL) | > 80 µM | 40 µM (≈ 17.4 µg/mL) | 80 µM (≈ 34.9 µg/mL) | 40 µM (≈ 17.4 µg/mL) | 80 µM (≈ 34.9 µg/mL) | 20 µM (≈ 8.71 µg/mL) | > 80 µM | –
C/C=C/CNC(=N)NCCCCCCCCN1CCCCCCCCNC(=N)NC1=O | 5 µM (≈ 2.18 µg/mL) | 2.5 µM (≈ 1.09 µg/mL) | 1.25 µM (≈ 0.545 µg/mL) | 1.25 µM (≈ 0.545 µg/mL) | 5 µM (≈ 2.18 µg/mL) | 5 µM (≈ 2.18 µg/mL) | 20 µM (≈ 8.71 µg/mL) | 1.25 µM (≈ 0.545 µg/mL) | 5 µM (≈ 2.18 µg/mL) | 2.5 µM (≈ 1.09 µg/mL) | 5 µM (≈ 2.18 µg/mL) | Activity [12]: 78%; viability [13]: 100%; MIC [14]: 18 µM (≈ 7.84 µg/mL); MIC [15]: 4 µM (≈ 1.74 µg/mL); Ratio [16]: 2.4; Activity [17]: 43%; MIC [18]: 36 µM (≈ 15.7 µg/mL); MIC [19]: 18 µM (≈ 7.84 µg/mL); Ratio [20]: 1.9; MIC [21]: 73 µM (≈ 31.8 µg/mL); MIC [22]: 73 µM (≈ 31.8 µg/mL); MIC [23]: 18 µM (≈ 7.84 µg/mL); MIC [24]: 36 µM (≈ 15.7 µg/mL)
C[C@@H]1[C@H](O)[C@@H](C)/C=C/C=C/C=C/C=C/C=C/C=C/C=C/[C@H](O[C@@H]2O[C@H](C)[C@@H](O)[C@H](N)[C@@H]2O)C[C@@H]2O[C@](O)(C[C@@H](O)C[C@@H](O)[C@H](O)CC[C@@H](O)C[C@@H](O)CC(=O)O[C@H]1C)C[C@H](O)[C@H]2C(=O)O [AMPHOTERICIN B] | – | – | – | – | – | – | – | – | – | – | – | MIC [14]: 0.135 µM (≈ 0.125 µg/mL); MIC [15]: 0.135 µM (≈ 0.125 µg/mL); MIC [18]: 0.27 µM (≈ 0.25 µg/mL); MIC [19]: 0.27 µM (≈ 0.25 µg/mL); MIC [21]: 0.135 µM (≈ 0.125 µg/mL); MIC [22]: 1 µM (≈ 0.924 µg/mL); MIC [23]: 0.54 µM (≈ 0.499 µg/mL); MIC [24]: 2.1 µM (≈ 1.94 µg/mL)
OC(Cn1cncn1)(Cn1cncn1)c1ccc(F)cc1F [FLUCONAZOLE] | 32 µM (≈ 9.8 µg/mL) | 418 µM (≈ 128 µg/mL) | 209 µM (≈ 64 µg/mL) | 52 µM (≈ 15.9 µg/mL) | 6.5 µM (≈ 1.99 µg/mL) | 209 µM (≈ 64 µg/mL) | 209 µM (≈ 64 µg/mL) | 209 µM (≈ 64 µg/mL) | 418 µM (≈ 128 µg/mL) | 0.8 µM (≈ 0.245 µg/mL) | 13 µM (≈ 3.98 µg/mL) | –
N=C(N)NCCCCCCCCNCCCCCCCCNC(=N)N [IMINOCTADIENE] | 40 µM (≈ 14.2 µg/mL) | 40 µM (≈ 14.2 µg/mL) | 80 µM (≈ 28.4 µg/mL) | 1.25 µM (≈ 0.444 µg/mL) | > 80 µM | 20 µM (≈ 7.11 µg/mL) | 40 µM (≈ 14.2 µg/mL) | 80 µM (≈ 28.4 µg/mL) | 20 µM (≈ 7.11 µg/mL) | 80 µM (≈ 28.4 µg/mL) | 20 µM (≈ 7.11 µg/mL) | –
CCC(C)n1ncn(-c2ccc(N3CCN(c4ccc(OCC5COC(Cn6cncn6)(c6ccc(Cl)cc6Cl)O5)cc4)CC3)cc2)c1=O (stereo not given) [ITRACONAZOLE] | – | – | – | – | – | – | – | – | – | – | – | MIC [14]: 0.35 µM (≈ 0.247 µg/mL); MIC [15]: 0.35 µM (≈ 0.247 µg/mL); MIC [18]: 0.04 µM (≈ 0.0282 µg/mL); MIC [19]: 0.35 µM (≈ 0.247 µg/mL); MIC [21]: 0.35 µM (≈ 0.247 µg/mL); MIC [22]: 0.35 µM (≈ 0.247 µg/mL); MIC [23]: 0.02 µM (≈ 0.0141 µg/mL); MIC [24]: 0.04 µM (≈ 0.0282 µg/mL)
